Assay outcomes as filed in PubChem BioAssay.
MC4R ag barr = human MC4R agonism via beta-arrestin | U2OS MC4R beta-arrestin complementation, luminescence; percent of melanotan II response, DMSO zero | activation, % at 8.9 µM | 0.98% of 360,000 active | AID 540308;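 active = activation above a per-plate cutoff, the mean activation of sample wells on that plate plus 3 SD, cut at about 8% in these data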
Target sequence (P32245 whole entry, looked up): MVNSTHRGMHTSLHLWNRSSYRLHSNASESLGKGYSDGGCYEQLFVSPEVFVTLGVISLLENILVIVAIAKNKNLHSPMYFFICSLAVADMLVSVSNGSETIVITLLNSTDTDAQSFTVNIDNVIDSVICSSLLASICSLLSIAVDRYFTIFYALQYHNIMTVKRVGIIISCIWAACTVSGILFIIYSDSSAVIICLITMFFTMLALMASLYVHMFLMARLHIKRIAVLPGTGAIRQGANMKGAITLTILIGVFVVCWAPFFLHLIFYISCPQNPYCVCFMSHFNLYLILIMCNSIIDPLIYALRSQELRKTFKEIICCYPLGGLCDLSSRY
Granule exo inh = blocks lytic granule exocytosis. inhibition, % at 10 µM. 0.66% of 360,000 active. TALL-104 LAMP-1 surface exposure, flow cytometry; cells stimulated with thapsigargin and PMA;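 active = inhibition above about 55%, limit read from the data; inconclusive = no clear call, values can overlap the other calls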
EP2 antag = blocks the human prostaglandin E2 receptor EP2; P43116; C6 glioma cells expressing human EP2, cAMP TR-FRET; cells stimulated with saturating PGE2; inhibition, % at 25 µM; 0.52% of 260,000 active;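 active = percent inhibition above 40 after rounding to a whole number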;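 also: rat C6 glioma host cells with rolipram phosphodiesterase inhibitor present; the protocol text gives 20 µM as final concentration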
Target sequence (P43116 whole entry, looked up): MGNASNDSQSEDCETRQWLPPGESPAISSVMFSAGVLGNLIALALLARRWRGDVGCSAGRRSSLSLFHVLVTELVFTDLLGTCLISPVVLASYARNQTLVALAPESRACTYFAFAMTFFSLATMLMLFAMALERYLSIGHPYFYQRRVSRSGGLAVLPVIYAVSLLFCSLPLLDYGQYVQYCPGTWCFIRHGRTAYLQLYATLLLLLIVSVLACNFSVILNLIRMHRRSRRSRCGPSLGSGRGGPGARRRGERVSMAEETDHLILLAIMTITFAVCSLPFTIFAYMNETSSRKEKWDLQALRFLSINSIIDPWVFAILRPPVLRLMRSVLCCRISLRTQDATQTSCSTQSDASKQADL
MC4R antagonist = human MC4R antagonism in cAMP assay | P32245 | MC4R-expressing cells, MTII-stimulated cAMP, LANCE TR-FRET | inhibition, % at 6.5 µM | 0.48% of 360,000 active | AID 540295;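 active = inhibition above its plate's cutoff, the mean of tested wells on that plate plus 3 SD, cut at about 29% in these data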;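 also: 0% = Melanotan II alone and 100% = Melanotan II plus saturating MCL0020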
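System: U2OS cells stably expressing human melanocortin 4 receptor (MC4R). Reagent: Melanotan II challenge after compound preincubation. Doses: 6.5 µM. Times: 30-min compound, 1-h challenge, 1-h detection, room temperature. Measured by: TR-FRET with Eu-cAMP and labeled anti-cAMP, 671 nm. Replicates: singlicate.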
T cell HTS = T cell immune modulation candidate. response (vesicle binding), % at 7 µM. 2C CD8+ T cell-vesicle binding, flow cytometry; hits give low values. 0.068% of 330,000 active;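 active = response, share of CD8 T cells binding vesicles, and their 90th percentile fluorescence all below set limits, cut at about 80% in these data, passing the limit was not always enough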;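 also: values below 100% mean blocked vesicle binding to the CD8+ T cells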
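Material: murine 2C transgenic CD8+ T lymphocytes / Also added: QL9-peptide-loaded Drosophila micro-vesicles bearing Ld, ICAM-1 and B7-1 / Schedule: binding step 1.5 h, 37 °C, antibody labelling 20 min, ice / Signal: flow cytometry, PE anti-B7-1 (FL2) versus Alexa647 anti-CD8 (FL8), PFA-fixed / Evaluation: percent CD8+ FL2 mean versus row control / Benchmarks: naked versus QL9-loaded vesicles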
EP2 modulator = modulators of human EP2 prostaglandin E2 receptor; P43116; EP2-expressing cells, cAMP HTRF FRET, PGE2 co-stimulation; induction, % at 25 µM; 0.83% of 260,000 active; AID 940;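 active = compounds whose cAMP rise, as percent of the full-agonist control response, exceeds 60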;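 also: rat C6 glioma line stably carrying human EP2 under a CMV promoter; the protocol text gives 20 µM as final concentration; 100% = response of wells given 1 µM PGE2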
cAMP nonselect = counter-screen for MC4R antagonists: nonselective cAMP signaling inhibitors | shares compounds with MC4R antagonist | inhibition, % at 6.5 µM | parental U2OS, forskolin cAMP, LANCE TR-FRET | 26% of 1,600 active | AID 602193;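 active = mean inhibition over triplicates above the low-control well mean plus 3 SD, set per campaign, cut at about 13% in these data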;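 also: signal is single emission at 671 nm which falls as cellular cAMP rises; 0% = forskolin-stimulated wells and 100% = buffer without forskolin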
MC4R cAMP antag = human MC4R cAMP antagonism confirmation. 27% of 1,600 active. shares compounds with MC4R antagonist. MC4R-expressing cells, MTII-stimulated cAMP, TR-FRET. inhibition, % at 6.5 µM; in the data active = inhibition above about 29%;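 also: 0% = agonist stimulated wells alone and 100% = agonist stimulated wells plus saturating reference antagonist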
* marks the source's active call; other numbers are inactive results; i = inactive; ? = inconclusive; · = no result given. A selection: hits, their analogues and other compounds. The true share with any hit is near 2.6%.

SMILES	MC4R ag barr	Granule exo inh	EP2 antag	MC4R antagonist	T cell HTS	EP2 modulator	cAMP nonselect	MC4R cAMP antag
C#CCOCCOCCOCCNc1nc(N2CCN(C(=O)CCCCCCCCCCNC(=O)[C@H]([C@@H](C)CC)n3cc(CCCCCN)nn3)CC2)nc(N2CCN(C(=O)CCCCCCCCCCNC(=O)[C@H](CO)n3cc(CCCCCN)nn3)CC2)n1	-1	0	·	23	387	·	·	·
C1=C(c2ccco2)N2CCN=C2S1	0	1	·	0	812	·	·	·
O=C(CCCN1C(=O)c2cccnc2C1=O)Nc1ccc(Br)cc1	3	-4	2	6	753	-1	·	·
NS(=O)(=O)c1ccc(-c2ccc(/C=C3\C(=O)Nc4ccccc43)o2)cc1	·	·	·	·	807	·	·	·
Nc1nc(Cl)c(C=O)c(N2CCCCC2)n1	-2	2	5	37*	224	-11	20*	28
N#Cc1c(SC(C(=O)O)c2ccccc2)nc2c(c1-c1cccs1)CCCC2 (stereo not drawn)	-1	5	22	31*	156	46	18*	27
CC1(C)NC(=O)N(CCOCCOc2ccccc2-c2ccccc2)C1=O	1	-4	0	2	i	-10	·	·
O=C(Nc1ccccc1)N1N=C(c2cccs2)CC1c1cccs1 (stereo not drawn)	1	0	9	-1	149	43	·	·
O=C(CN1C(=O)NC2(CCCC2)C1=O)Nc1ccc(S(=O)(=O)N2CCOCC2)cc1	-2	2	4	34*	321	61*	1	-3
COCCNc1nnc(SC(C)C(=O)Nc2c(C)n(C)n(-c3ccccc3)c2=O)s1 (stereo not drawn)	-3	1	·	-3	355	·	·	·
CC(=O)Nc1ccc(NC(=S)NC(=O)/C=C/c2ccco2)cc1	0	0	·	14	189	·	·	·
COc1cc(-c2cc(C(=O)Nc3ccc(C)c(S(=O)(=O)N4CCOCC4)c3)c3ccccc3n2)cc(OC)c1OC	0	1	·	32*	i	·	4	13
COc1ccc(NC(=S)N2CCN(C(c3ccccc3)c3ccccc3)CC2)cc1OC	-2	-1	6	29*	224	32	3	1
CC1CCN(S(=O)(=O)c2cnc(Cl)c(Br)c2)CC1	0	-3	5	41*	268	4	15*	41*
O=C(O)CCC(=O)N1N=C(c2ccc(Br)cc2)CC1c1cccs1 (stereo not drawn)	-2	-4	6	30*	302	-11	4	6
O=C(Cc1cccs1)NCCSc1c(-c2ccc(Cl)cc2)[nH]c2ccccc12	3	24	9	8	797	-2	·	·
COc1ccc(NC(=O)COC(=O)c2ccc(N3CCCC3=O)cc2)cc1	-2	-2	·	7	598	·	·	·
Cc1ccc(CC2C(=O)N(c3ccccc3)C(=O)C2C)cc1 (stereo not drawn)	0	1	·	32*	279	·	-1	3
COc1ccc(OCC(O)CN2CCN(c3ccccc3)CC2)cc1 (stereo not drawn)	-2	0	4	15	146	-8	·	·
Cc1ccc(NC(=O)c2cncc(Br)c2)cc1S(=O)(=O)N(C)C	2	-1	8	29*	413	-23	6	-3
Cc1ccc(Cn2ncc(Cl)c(Cl)c2=O)cc1	-2	1	5	49*	163	16	33*	50*
CC(=O)c1ccc(S(=O)(=O)NC2CCCCCCC2)cc1	1	-2	·	35*	i	·	-4	-16
CCCCOCCCNC(=O)Cc1ccccc1OC	0	-3	3	12	0	4	·	·
CC(=O)Nc1ccc(S(=O)(=O)NCCC(=O)OCCN2C(=O)c3ccccc3C2=O)cc1	-3	4	1	10	394	5	·	·
COCCNC(=S)N1CCc2cc(OC)c(OC)cc2C1COc1cc(C)cc(C)c1 (stereo not drawn)	1	-1	6	29*	895	23	-5	12
SMILES	MC4R ag barr	Granule exo inh	EP2 antag	MC4R antagonist	T cell HTS	EP2 modulator	cAMP nonselect	MC4R cAMP antag
CC(C)CN(C(=O)COC(=O)c1cnc(Cl)c(Cl)c1)c1c(N)n(Cc2ccccc2)c(=O)[nH]c1=O	-3	2	·	47*	253	·	12	51*
Cc1cnc(C(=O)OCC(=O)c2ccc(Br)s2)cn1	-1	-3	·	30*	416	·	13*	25
COc1cccc(Nc2nc(-c3sc(C)nc3C)cs2)c1	1	10	·	29*	94	·	0	6
CCOCCCNCc1ccc(OC)cc1	-2	3	4	-4	225	-7	·	·
O=C(NCC(c1cccs1)N1CCOCC1)c1ccccc1NS(=O)(=O)c1ccc(Cl)cc1 (stereo not drawn)	-2	-1	3	10	269	15	·	·
CO/N=C/c1ccc(Sc2ccc(C)cc2)c([N+](=O)[O-])c1	-1	-10	13	29*	221	10	-2	-12
CC(C)(C)OC(=O)NCc1ccc(NC(=O)c2nc[nH]c2C(=O)N[C@@H](Cc2ccccc2)C(=O)OCc2ccccc2)cc1	95*	-8	13	63*	449	-2	-5	36*
O=C(CN1C(=O)CCC1=O)NNc1ccc2ccccc2c1	-2	2	2	10	416	-39	·	·
COc1cccc2c(=O)cc(C)n(CC(=O)Nc3ccccc3C)c12	-1	1	10	0	240	-21	·	·
CCN(CC(=O)Nc1c(F)cccc1F)C(=O)CCN1C(=O)c2cccc([N+](=O)[O-])c2C1=O	-2	6	·	36*	275	·	16*	49*
Fc1ccc(NC(=S)Nc2ccc3nccnc3c2)cc1	2	4	3	36*	461	-49	-2	-1
CCOC(=O)CSc1nc2ccc(Nc3nc(N4CCOCC4)nc(N4CCOCC4)n3)cc2s1	-1	-2	72*	30*	150	-34	-16	27
C#CCOc1ccc2ccccc2c1C(c1c(C)[nH][nH]c1=O)c1c(C)[nH][nH]c1=O	·	·	9	·	·	-43	·	·
CS(=O)(=O)N1CCC(Oc2ccccc2C(=O)N2CCC[C@H]2CO)CC1	-2	2	·	-6	405	·	·	·
COc1cc(-c2cnc3c(NC=O)cc(-c4ccccc4Cl)cn23)cc(OC)c1OC	7	7	·	-56	·	·	·	·
Cn1c(=S)n(/N=C/c2cccs2)c2ccccc21	0	11	6	11	935	59	·	·
Cc1ccc(S(=O)(=O)N(CC(O)CN2CCOCC2)c2cc(Cl)ccc2Cl)cc1 (stereo not drawn)	-1	-1	13	-9	228	-3	·	·
